# What was measured:
# Pseudomonas aeruginosa = test: Antibacterial activity against drug-sensitive Pseudomonas aeruginosa PAO1 after 20 hrs by liquid microdilution method; format: functional; settings: PAO1, 20 h
# Method in brief: (§1)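 Two-fold serial dilutions of compound in Mueller–Hinton broth, inoculated with 1 × 10^4 cells and cultured at 37 °C for 20 h in microtiter wells.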
# Staphylococcus aureus [1] = test: Induction of membrane disruption in methicillin-sensitive Staphylococcus aureus FDA 209P assessed as increase in K+ efflux after 30 mins; format: functional; settings: 0.5 h, read-out: ED50 (the source's name)
# Method in brief: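 S. aureus washed twice and suspended at 2 × 10^9 cells per cm3 in 100 mM choline chloride/50 mM Mops-Tris, pH 7.2, then exposed to compound at 37 °C for 30 min. Released K+ was measured in the centrifuged supernatant with a K+-selective electrode. Melittin (10 µM) defined 100% efflux, and ED50 is the concentration giving 50% efflux.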
# Enterococcus faecium = test: Antibacterial activity against drug-resistant Enterococcus faecium MS29120 after 18 to 20 hrs by agar dilution method; format: functional
# Method in brief: (§2)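 Agar dilution per CLSI. Overnight broth cultures were diluted 100-fold, and one loopful (about 10^5 to 10^4 CFU) was spotted onto agar plates containing the CD. Growth was scored after 18–20 h at 37 °C. MIC values are in µM.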
# Bacillus subtilis = test: Antibacterial activity against drug-sensitive Bacillus subtilis 168 after 20 hrs by liquid microdilution method; format: functional; settings: subsp. subtilis str. 168, 20 h; method in brief: as §1
# [2] = Hemolytic activity in rabbit RBC at 2 uM after 20 mins relative to control; format: ADME, cell-based, Oryctolagus cuniculus, Erythrocyte; settings: rabbit red blood cells (erythrocytes), read-out: Activity
# Method in brief: (§3)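 Rabbit erythrocytes suspended in 150 mM NaCl/10 mM Hepes-NaOH, pH 7.4, at 0.5% hematocrit (final) and incubated with compound at 37 °C. The table footnote gives 20 min; the methods section gives 30 min. Hemolysis was read as absorbance at 540 nm, with 50 µM lysolecithin defining 100% hemolysis.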
# [3] = Hemolytic activity in rabbit RBC at 1 uM after 20 mins relative to control; format: ADME, cell-based, Oryctolagus cuniculus, Erythrocyte; settings: rabbit red blood cells (erythrocytes), read-out: Activity; method in brief: as §3
# Streptococcus agalactiae = test: Antibacterial activity against drug-resistant Streptococcus agalactiae B1 after 18 to 20 hrs by agar dilution method; format: functional; method in brief: as §2
# [4] = Hemolytic activity in rabbit RBC at 20 uM after 20 mins relative to control; format: ADME, cell-based, Oryctolagus cuniculus, Erythrocyte; settings: rabbit red blood cells (erythrocytes), read-out: Activity; method in brief: as §3
# Staphylococcus aureus [5] = test: Antibacterial activity against methicillin-sensitive Staphylococcus aureus FDA 209P after 20 hrs by liquid microdilution method; format: functional; method in brief: as §1
# Staphylococcus aureus [6] = test: Antibacterial activity against Staphylococcus aureus FDA 209P assessed as decrease in cell viability after 30 mins by colony counting method; format: functional; settings: 0.5 h
# Method in brief: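 S. aureus washed twice and suspended at 2 × 10^9 cells per cm3 in 100 mM choline chloride/50 mM Mops-Tris, pH 7.2. Exposed to CD at 37 °C for 30 min. An aliquot was diluted in physiological saline, plated on polypeptone/yeast extract/NaCl agar and incubated overnight at 37 °C. Viability was taken from colony counts; LC50 is the concentration giving 50% viability.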
# Escherichia coli = test: Antibacterial activity against drug-sensitive Escherichia coli K-12 W3110 after 20 hrs by liquid microdilution method; format: functional; settings: K-12 substr. W3110, 20 h; method in brief: as §1
# Erythrocyte = test: Hemolytic activity in rabbit RBC at 50 uM after 20 mins relative to control; format: ADME, cell-based, Oryctolagus cuniculus; settings: erythrocyte, 20 min, 50 µM; method in brief: as §3
# Enterococcus faecalis [7] = test: Antibacterial activity against vancomycin-resistant Enterococcus faecalis MS29016 after 18 to 20 hrs by agar dilution method; format: functional; method in brief: as §2
# [8] = Hemolytic activity in rabbit RBC at 10 uM after 20 mins relative to control; format: ADME, cell-based, Oryctolagus cuniculus, Erythrocyte; settings: rabbit red blood cells (erythrocytes), read-out: Activity; method in brief: as §3
# [9] = Hemolytic activity in rabbit RBC at 5 uM after 20 mins relative to control; format: ADME, cell-based, Oryctolagus cuniculus, Erythrocyte; settings: rabbit red blood cells (erythrocytes), read-out: Activity; method in brief: as §3
# Enterococcus faecalis [10] = test: Antibacterial activity against drug-resistant Enterococcus faecalis MS29030 after 18 to 20 hrs by agar dilution method; format: functional; method in brief: as §2
# [11] = Lipophilicity, log P of the compound; format: physicochemical; settings: octanol/water
# Staphylococcus aureus [12] = test: Antibacterial activity against methicillin-resistant Staphylococcus aureus MS29202 after 18 to 20 hrs by agar dilution method; format: functional; method in brief: as §2
# Salmonella typhimurium = test: Antibacterial activity against drug-sensitive Salmonella typhimurium LT2 after 20 hrs by liquid microdilution method; format: functional, Salmonella enterica subsp. enterica serovar Typhimurium; settings: Salmonella enterica, LT2, 20 h; method in brief: as §1
# Staphylococcus aureus [13] = test: Induction of membrane disruption in methicillin-sensitive Staphylococcus aureus FDA 209P assessed as increase in K+ efflux at 10 uM after 30 mins relative to control; format: functional
# Method in brief: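 S. aureus suspension (2 × 10^9 cells per cm3, 100 mM choline chloride/50 mM Mops-Tris, pH 7.2) treated with CD at 37 °C for 30 min, then centrifuged. K+ released into the supernatant was read with a K+-selective electrode. Efflux is expressed relative to 10 µM melittin, which sets 100%.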
Structure (SMILES),MIC (Pseudomonas aeruginosa) [µM],EC50 (Staphylococcus aureus [1]) [µM],MIC (Enterococcus faecium) [µM],MIC (Bacillus subtilis) [µM],"hemolysis at 20 min, 2 µM [2] [%]","hemolysis at 20 min, 1 µM [3] [%]",MIC (Streptococcus agalactiae) [µM],"hemolysis at 20 min, 20 µM [4] [%]",MIC (Staphylococcus aureus [5]) [µM],LC50 (Staphylococcus aureus [6]) [µM],MIC (Escherichia coli) [µM],Activity (Erythrocyte) [%],MIC (Enterococcus faecalis [7]) [µM],"hemolysis at 20 min, 10 µM [8] [%]","hemolysis at 20 min, 5 µM [9] [%]",MIC (Enterococcus faecalis [10]) [µM],logP [11],MIC (Staphylococcus aureus [12]) [µM],MIC (Salmonella typhimurium) [µM],Activity (Staphylococcus aureus [13]) [%]
CCCCCCCNCc1cn(C[C@H]2O[C@@H]3O[C@H]4[C@H](O)[C@@H](O)[C@@H](O[C@H]5[C@H](O)[C@@H](O)[C@@H](O[C@H]6[C@H](O)[C@@H](O)[C@@H](O[C@H]7[C@H](O)[C@@H](O)[C@@H](O[C@H]8[C@H](O)[C@@H](O)[C@@H](O[C@H]9[C@H](O)[C@@H](O)[C@@H](O[C@H]2[C@H](O)[C@H]3O)O[C@@H]9Cn2cc(CNCCCCCCC)nn2)O[C@@H]8Cn2cc(CNCCCCCCC)nn2)O[C@@H]7Cn2cc(CNCCCCCCC)nn2)O[C@@H]6Cn2cc(CNCCCCCCC)nn2)O[C@@H]5Cn2cc(CNCCCCCCC)nn2)O[C@@H]4Cn2cc(CNCCCCCCC)nn2)nn1,40,30,> 40,5,39,9,> 40,116,5 to 40,15,20,137,> 40,110,85,> 40,0.36,> 40,20,
CC[C@H](C)[C@H](NC(=O)CN)C(=O)NCC(=O)N[C@@H](C)C(=O)N[C@H](C(=O)N[C@@H](CC(C)C)C(=O)N[C@@H](CCCCN)C(=O)N[C@H](C(=O)N[C@@H](CC(C)C)C(=O)N[C@H](C(=O)N[C@H](C(=O)NCC(=O)N[C@@H](CC(C)C)C(=O)N1CCC[C@H]1C(=O)N[C@@H](C)C(=O)N[C@@H](CC(C)C)C(=O)N[C@H](C(=O)N[C@@H](CO)C(=O)N[C@@H](Cc1c[nH]c2ccccc12)C(=O)N[C@H](C(=O)N[C@@H](CCCCN)C(=O)N[C@@H](CCCNC(=N)N)C(=O)N[C@@H](CCCCN)C(=O)N[C@@H](CCCNC(=N)N)C(=O)N[C@@H](CCC(N)=O)C(=O)N[C@@H](CCC(N)=O)C(N)=O)[C@@H](C)CC)[C@@H](C)CC)[C@@H](C)O)[C@@H](C)O)C(C)C)C(C)C [MELITTIN],,0.2 to 0.5,,,,,,,,0.2 to 0.5,,,,,,,,,,100

# Reference: ChEMBL document CHEMBL4257484, “Membrane-active antimicrobial poly(amino-modified alkyl) β-cyclodextrins synthesized via click reactions” (Medchemcomm, 2018)
